{"data": "Experimental data of several laboratories", "Fibroblast growth factor 14": "Fibroblast growth factor 14 (Homo sapiens, UniProt Q92915)", "TAOK2": "Serine/threonine-protein kinase TAO2 (TAOK2, Homo sapiens, UniProt Q9UL54)", "HTR1A": "5-hydroxytryptamine receptor 1A (HTR1A, Homo sapiens, UniProt P08908)", "note": "Each line is one published result; the experiments were not run side by side."}
{"SMILES": "Cc1nc(CSc2nc(-c3ccc(C(C)(C)C)cc3)n[nH]2)cs1", "target": "Fibroblast growth factor 14", "assay": "thermal stability", "setting": "25 µM", "measurement": "ΔTm", "value": "0.3 °C"}
{"SMILES": "C#Cc1cc(-c2cc(Nc3nc(N[C@@H](C)c4ccc(F)cn4)ncc3Cl)n[nH]2)ccc1C=O", "target": "TAOK2", "assay": "enzyme activity, inhibitor", "setting": "0.2 µM", "measurement": "inhibition", "value": "3.89%"}
{"SMILES": "Cc1cc(O)c(-c2ccc([C@@H](C)CN(C)C)cc2)c2c1[nH]c(=O)c1sccc12", "target": "TAOK2", "assay": "enzyme activity, inhibitor", "setting": "0.1 µM", "measurement": "inhibition", "value": "-4.37%"}
{"SMILES": "Cc1cc(F)cc2c(CCC(=O)N[C@@H]3C(=O)NC[C@H]3O)c(-c3ccc(F)cc3)[nH]c12", "target": "HTR1A", "assay": "cell-free assay", "setting": "10 µM", "measurement": "inhibition", "value": "-8%"}
{"SMILES": "CCCCC(=O)Nc1ccc(-c2ccc3ncn(CCC)c(=O)c3c2)cn1", "target": "cAMP-dependent protein kinase catalytic subunit beta (PRKACB, Homo sapiens, UniProt P22694)", "assay": "binding, competition with immobilised ligand", "setting": "0.5 µM", "measurement": "remaining binding", "value": "87%"}
{"SMILES": "Cc1cccc(NC(=O)Cn2cc(CO)c3ccccc32)c1", "target": "Fibroblast growth factor 14", "assay": "binding, SPR", "measurement": "kon", "value": "8900 M⁻¹ s⁻¹"}
{"SMILES": "NC/C(=C\\F)COc1cccc(Cn2c(=S)[nH]c(=O)c3[nH]cnc32)c1", "target": "Glucocorticoid receptor (NR3C1, Homo sapiens, UniProt P04150)", "assay": "ligand displacement, radioligand", "setting": "10 µM", "measurement": "inhibition", "value": "< 50%"}
{"SMILES": "C1=C/COCc2cc(ccc2OCCN2CCCC2)Nc2nccc(n2)-c2cccc(c2)COC/1", "target": "Eukaryotic translation initiation factor 2-alpha kinase 1 (EIF2AK1, Homo sapiens, UniProt Q9BQI3)", "assay": "binding", "setting": "0.1 µM", "measurement": "remaining binding", "value": "87%"}
{"SMILES": "O=c1cc(-c2ccc([N+](=O)[O-])cc2)[nH]c2c(-c3ccc(Cl)cc3)c(Cc3ccccc3)nn12", "target": "Fibroblast growth factor 14", "assay": "binding, SPR", "measurement": "koff", "value": "0.00101 s⁻¹"}
{"SMILES": "CN(C)CCOC(=O)COc1ccc(Cl)cc1", "target": "HTR1A", "assay": "ligand displacement, radioligand", "setting": "1 µM, cell membranes", "measurement": "inhibition", "value": "-5.33%"}
{"SMILES": "COc1ccc2oc(-c3ccc4nc(N)oc4c3)c/c(=N\\c3ccccc3NC(=O)CCN)c2c1", "target": "Serine/threonine-protein kinase BRSK2 (BRSK2, Homo sapiens, UniProt Q8IWQ3)", "assay": "binding", "setting": "1 µM", "measurement": "remaining binding", "value": "85%"}
{"SMILES": "CCN1/C(=C/C(C)=O)Sc2ccc(F)cc21", "target": "HTR1A", "assay": "ligand displacement, radioligand", "setting": "10 µM", "measurement": "inhibition", "value": "1.73%"}
{"SMILES": "O=C(CN(Cc1ccccc1)S(=O)(=O)c1ccc(F)cc1)Nc1cccc(Cl)c1Cl", "target": "Fibroblast growth factor 14", "assay": "thermal stability", "setting": "25 µM", "measurement": "ΔTm", "value": "1 °C"}
